Laboratory results taken from ChEMBL document CHEMBL3351678, “Benzoquinones as inhibitors of botulinum neurotoxin serotype A” (Bioorg Med Chem, 2014).
Active and inactive are the calls of the source. The rule behind the calls is not given here.

Columns and labels:
[1] = target: T1, Botulinum neurotoxin type A (Clostridium botulinum, UniProt P0DPI0); test: Competitive inhibition of recombinant Clostridium botulinum neurotoxin serotype A light chain assessed as [13C]-labeled 9-mer cleavage product formation using 66-mer substrate after 25 mins by LC-MS method
T1 sequence (P0DPI0 2-448 limits assumed): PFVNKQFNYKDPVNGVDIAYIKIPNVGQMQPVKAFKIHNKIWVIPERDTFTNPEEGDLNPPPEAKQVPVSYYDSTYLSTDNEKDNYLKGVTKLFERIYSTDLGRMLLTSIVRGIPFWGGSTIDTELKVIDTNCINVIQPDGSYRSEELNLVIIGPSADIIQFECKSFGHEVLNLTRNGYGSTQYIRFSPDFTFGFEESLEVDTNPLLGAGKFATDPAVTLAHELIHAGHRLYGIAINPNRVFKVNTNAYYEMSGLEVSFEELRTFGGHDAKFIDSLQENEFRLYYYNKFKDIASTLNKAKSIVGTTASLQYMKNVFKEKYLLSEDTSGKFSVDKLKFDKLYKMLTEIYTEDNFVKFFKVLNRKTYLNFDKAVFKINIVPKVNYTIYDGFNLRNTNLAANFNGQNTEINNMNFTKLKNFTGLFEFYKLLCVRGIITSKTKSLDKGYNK
How it was run: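 66-mer SNAP-25 substrate (5 µM) cleaved by recombinant BoNT/A LC (0.8 nM) in 40 mM HEPES pH 7.4 for 25 min. Quenched with 20% TFA. 13C-labelled 9-mer internal standard added, and cleavage product quantified by LCMS relative to it. IC50 derived from initial velocities using the rearranged IC50 equation.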

[2] = target: Botulinum neurotoxin type A (Clostridium botulinum) (UniProt P0DPI0); test: Inhibition of recombinant Clostridium botulinum neurotoxin serotype A light chain assessed as Kinact to KI ratio at 50 uM after 1.5 hrs by SNAPtide FRET based assay
Sequence of Botulinum neurotoxin type A (Clostridium botulinum) (P0DPI0 2-448 limits assumed): as above

[3] = Glutathione reactivity at 1 mM in presence of 1 mM glutathione containing PBS and 1 mM EDTA buffer at pH 7.4 assessed as remaining GSH level after 10 seconds by spectrophotometry by Ellman's method
How it was run: (§1)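 Compound (1 mM) incubated with glutathione (1 mM) in PBS + 1 mM EDTA, pH 7.4. At each time point, an aliquot was diluted 1:10 into 4 mg/mL DTNB and absorbance read at 412 nm. Compound blanks included. Free GSH quantified against a 0–1.25 mM GSH standard curve and expressed as % remaining.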

[4] = Glutathione reactivity at 1 mM in presence of 1 mM glutathione containing PBS and 1 mM EDTA buffer at pH 7.4 assessed as remaining GSH level after 30 mins by spectrophotometry by Ellman's method; how it was run: as §1
[5] = target: Botulinum neurotoxin type A (Clostridium botulinum) (UniProt P0DPI0); test: Irreversible inhibition of recombinant Clostridium botulinum neurotoxin serotype A light chain assessed as Kinact to KI ratio after 1.5 hrs by SNAPtide FRET based assay
[6] = Glutathione reactivity at 1 mM in presence of 1 mM glutathione containing PBS and 1 mM EDTA buffer at pH 7.4 assessed as second order rate constant by spectrophotometry by Ellman's method
How it was run: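 Compound and glutathione (1 mM each) in PBS + 1 mM EDTA, pH 7.4. Free thiol followed over time by 1:10 dilution into 4 mg/mL DTNB, A412, with compound blanks and a GSH standard curve. Second-order kGSH of Michael adduct formation derived from 1/[GSH] − 1 = 2kGSH·t.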

[7] = Glutathione reactivity at 1 mM in presence of 1 mM glutathione containing PBS and 1 mM EDTA buffer at pH 7.4 assessed as remaining GSH level after 1 hr by spectrophotometry by Ellman's method; how it was run: as §1
[8] = target: T1, Botulinum neurotoxin type A; test: Competitive inhibition of recombinant Clostridium botulinum neurotoxin serotype A light chain assessed as reduction in benzoquinone-mediated BoNT/A inactivation by SNAPtide FRET based assay
[9] = target: T1, Botulinum neurotoxin type A; test: Competitive inhibition of recombinant Clostridium botulinum neurotoxin serotype A light chain assessed as reduction in initial rates of BoNT/A LC activity by SNAPtide FRET based assay
How it was run: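 Recombinant 425-aa BoNT/A LC (18.5 nM) and SNAPtide (5 µM) in 40 mM HEPES + 0.1% Triton X-100, pH 7.4. Cleavage read by fluorescence. Velocities fitted to V = Vcontrol/(1 + [I]/IC50) to give IC50.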

[10] = target: Botulinum neurotoxin type A (Clostridium botulinum) (UniProt P0DPI0); test: Time dependent inhibition of recombinant Clostridium botulinum neurotoxin serotype A light chain assessed as Kinact to KI ratio after 1.5 hrs by SNAPtide FRET based assay
How it was run: (§2)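 Recombinant 425-residue BoNT/A light chain (18.5 nM) with 5 µM SNAPtide FRET substrate in 40 mM HEPES, 0.1% Triton X-100, pH 7.4. Inhibitor is present with enzyme and substrate, without preincubation, across a range of concentrations.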

[11] = target: Botulinum neurotoxin type A (Clostridium botulinum) (UniProt P0DPI0); test: Inhibition of recombinant Clostridium botulinum neurotoxin serotype A light chain assessed as [13C]-labeled 9-mer cleavage product formation at 50 uM using 66-mer substrate after 25 mins by LC-MS method
How it was run: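 Inhibitors at 50 µM with recombinant BoNT/A LC (0.8 nM) and 66-mer substrate (5 µM) in 40 mM HEPES pH 7.4. Cleavage ran 25 min, then quenched with 20% TFA. 9-mer product quantified by LCMS against a 13C-labelled 9-mer internal standard.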

[12] = target: T1, Botulinum neurotoxin type A; test: Competitive inhibition of Clostridium botulinum neurotoxin serotype A light chain
[13] = target: Botulinum neurotoxin type A (Clostridium botulinum) (UniProt P0DPI0); test: Time dependent inhibition of recombinant Clostridium botulinum neurotoxin serotype A light chain assessed as Kinact to KI ratio at 200 uM by SNAPtide FRET based assay; how it was run: as §2

Row | Structure (SMILES) | IC50 ([1]; read-out: IC50) [µM] | Ratio [2] [M⁻¹ s⁻¹] | Activity [3] [%] | Activity [4] [%] | further results
1 | NCC(=O)NCc1ccc(-c2ccccc2)cc1 | 160 | – | – | – | –
2 | O=C1C=C(Cl)C(=O)C=C1Cl | – | 84 | 0 | 0 | –
3 | COc1ccc(OC)c(Cn2cnc(C(=O)NCc3ccc(-c4ccccc4)cc3)n2)c1 | 40 | – | – | – | –
4 | O=C1C=CC(=O)C(c2ccccc2)=C1 | – | 9.7 | 21 | 8 | –
5 | O=C1C=CC(=O)c2c(OCc3ccccc3)cccc21 | – | 2 | 57 | 39 | –
6 | COC(=O)c1cccc(NC2=CC(=O)C=CC2=O)n1 | 14 | – | – | – | –
7 | O=C1C=CC(=O)c2cc(O)ccc21 | – | 0.94 | 71 | 32 | Ratio [5]: 1.17 M⁻¹ s⁻¹; K [6]: 0.036 min⁻¹; Activity [7]: 22%
8 | COC1=CC(=O)C=C(OC)C1=O | – | – | 45 | 0 | inhibition [2]: inactive
9 | CC(=O)Oc1cccc2c1C(=O)C=CC2=O | – | 4 | 51 | 26 | –
10 | O=C1C=CC(=O)C(Nc2ccccn2)=C1 | 97 | – | – | – | –
11 | CC1=CC(=O)C=C(C)C1=O | – | – | 22 | 0 | inhibition [2]: inactive
12 | NCC(=O)Nc1cccc(OCc2ccccc2)c1 | 417 | – | – | – | –
13 | O=C1C=CC(=O)C(Nc2cccc(C(=O)NCc3ccc(Oc4ccccc4)cc3)n2)=C1 | 2.3 | 1.7 | – | – | –
14 | COc1cccc2c1C(=O)C=CC2=O | – | 0.99 | 80 | 27 | K [6]: 0.053 min⁻¹; Activity [7]: 14%
15 | O=C1C=CC(=O)C(CCC(=O)O)=C1 | – | 1.2 | – | – | IC50 [1]: Not Active
16 | CC1=CC(=O)C=CC1=O | – | 2.5 | 35 | 5 | –
17 | O=C(NCc1ccc(Oc2ccccc2)cc1)c1ccccn1 | 570 | – | – | – | –
18 | COC1=CC(=O)C=CC1=O | – | 4.1 | – | – | –
19 | COc1ccc(OC)c(CNCC(=O)Nc2cccc(OCc3ccccc3)c2)c1 | 25 | – | – | – | –
20 | COC1=C(c2ccc(C)cc2)C(=O)C=CC1=O | – | 9.5 | 25 | 19 | –

Row | Structure (SMILES) | IC50 ([1]; read-out: IC50) [µM] | Ratio [2] [M⁻¹ s⁻¹] | Activity [3] [%] | Activity [4] [%] | further results
21 | NCC(=O)Nc1ccc(Oc2ccccc2)cc1 | 120 | – | – | – | IC50 [8]: 258 µM; IC50 [9]: 163 µM
22 | COc1ccc(OC)c(Nc2cccc(C(=O)NCc3ccc(Oc4ccccc4)cc3)n2)c1 | 200 | – | – | – | –
23 | O=C1C=CC(=O)C=C1 | – | 17 | 24 | 6 | Ratio [5]: 12.4 M⁻¹ s⁻¹; Ratio [10]: 11.8 M⁻¹ s⁻¹; inhibition [11]: Active
24 | O=C1C=CC(=O)C(c2ccc(I)cc2)=C1 | – | 10 | – | – | –
25 | O=C(NCc1ccc(-c2ccccc2)cc1)c1nc[nH]n1 | 210 | – | – | – | –
26 | CC1=CC(=O)c2ccccc2C1=O | – | 1.1 | – | – | –
27 | O=C1C=CC(=O)C(CNCC(=O)Nc2cccc(OCc3ccccc3)c2)=C1 | 18 | – | – | – | –
28 | O=C1C=CC(=O)c2ccccc21 | – | 2 | 47 | 20 | –
29 | COC1=CC(=O)C(OC)=C(c2ccc(C)cc2)C1=O | – | 0.82 | 89 | 49 | K [6]: 0.032 min⁻¹; Activity [7]: 35%
30 | ONCC12CC3CC(CC(C3)C1)C2 | – | – | – | – | Ki [12]: 0.46 µM; IC50 [8]: 1.5 µM; IC50 [9]: 1.6 µM
31 | O=C1C=CC(=O)C(Cl)=C1 | – | 51 | – | – | –
32 | COC1=CC(=O)C(c2ccc(C)cc2)=CC1=O | – | – | – | – | inhibition [2]: inactive
33 | O=C1C=CC(=O)c2c(O)ccc(O)c21 | – | 2.2 | 85 | 39 | K [6]: 0.025 min⁻¹; Activity [7]: 26%
34 | C[C@]12CC[C@@H]3c4ccc(C5=CC(=O)C=CC5=O)cc4CC[C@H]3[C@@H]1CCC2=O | – | 3.9 | – | – | –
35 | O=C1C=CC(=O)C(CC(=O)O)=C1 | 9.3 | 0.56 | – | – | –
36 | CC1=CC(=O)C(C(C)C)=CC1=O | – | 0.38 | – | – | –
37 | O=C1C=CC(=O)c2c(O)cccc21 | – | 5.3 | 44 | 32 | Ratio [5]: 3.71 M⁻¹ s⁻¹; Ratio [13]: 3.35 M⁻¹ s⁻¹
38 | Cc1ccc(C2=CC(=O)c3ccccc3C2=O)cc1 | – | 0.91 | – | – | –
39 | O=C1C=CC(=O)C(Cn2cnc(C(=O)NCc3ccc(-c4ccccc4)cc3)n2)=C1 | 2.5 | – | – | – | –
